Experimental data taken from ChEMBL document CHEMBL3352390, “Selective CB2 receptor agonists. Part 2: Structure-activity relationship studies and optimization of proline-based compounds” (Bioorg Med Chem Lett, 2015).

Tests used:
[1] = Mean residence time in Wistar Han rat at 1 mg/kg, iv; assay type: ADME, organism-based; parameters: dose 1 mg/kg, route intravenous; conditions: in vivo
Outline: (§1)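 Wistar Han or Sprague Dawley rats given 1 mg/kg iv as a solution or 5 mg/kg po as a suspension. Plasma taken at several time points and quantified by HPLC-MS/MS. Parameters derived by non-compartmental analysis.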

[2] = Volume of distribution at steady state in Wistar Han rat at 1 mg/kg, iv; assay type: ADME, organism-based; parameters: dose 1 mg/kg, route intravenous; conditions: in vivo, read-out: Vdss; outline: as §1
[3] = Permeability from apical to basolateral side of human Caco2 cells; assay type: ADME, cell-based; conditions: Caco-2, read-out: permeability
[4] = Oral bioavailability in Wistar Han rat at 5 mg/kg; assay type: ADME, organism-based; conditions: in vivo; outline: as §1
[5] = Permeability from basolateral to apical side of human Caco2 cells; assay type: ADME, cell-based; conditions: Caco-2, read-out: permeability
[6] = Oral bioavailability in Wistar Han rat at 10 mg/kg; assay type: ADME, organism-based; conditions: in vivo
Outline: (§2)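 Wistar Han rats dosed orally with a suspension, at 10 mg/kg or 10 µmol/kg. Plasma taken at several time points and quantified by HPLC-MS/MS. Bioavailability derived by non-compartmental analysis.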

[7] = Ratio of drug uptake in brain to plasma of Wistar Han rat; assay type: ADME; conditions: brain and plasma, read-out: BPR
[8] = Volume of distribution at steady state in Wistar Han rat at […], iv; assay type: ADME, organism-based; conditions: in vivo, read-out: Vdss
[9] = Oral bioavailability in Wistar Han rat at 10 umol/kg; assay type: ADME, organism-based; conditions: in vivo; outline: as §2
[10] = Mean residence time in Wistar Han rat at […], iv; assay type: ADME, organism-based; conditions: in vivo

| SMILES | MRT [1] | Vd [2] | Papp A→B [3] | bioavailability [4] | Papp B→A [5] | bioavailability [6] | Kp [7] | Vd [8] | bioavailability [9] | MRT [10] |
| --- | --- | --- | --- | --- | --- | --- | --- | --- | --- | --- |
| CC(C)(C)c1cc(NC(=O)[C@@H]2CCCN2c2ccc(Cl)cc2)no1 | 1 h | 7.9 L/kg | 24 ×10⁻⁶ cm/s | 5% | 18 ×10⁻⁶ cm/s | – | – | – | – | – |
| CC(C)(C)c1cc(NC(=O)[C@@H]2CCC(=O)N2c2ccc(Cl)cc2)on1 | 1.3 h | 4.5 L/kg | 11 ×10⁻⁶ cm/s | – | 23 ×10⁻⁶ cm/s | 44% | 0.41 | – | – | – |
| CC(C)(C)c1cc(NC(=O)[C@@H]2CCC(=O)N2c2ccc(C(F)(F)F)cc2)on1 | – | – | 14 ×10⁻⁶ cm/s | – | 7.5 ×10⁻⁶ cm/s | – | 0.9 | 3.8 L/kg | 88% | 6 h |
| CC(C)(C)c1cc(NC(=O)[C@@H]2C[C@@H](O)CN2CC2CCOCC2)on1 (relative stereo) | – | – | – | – | – | – | – | 1.3 L/kg | 18% | 0.34 h |
